How the values were obtained:
[1] = test system: HCT-116; assay: Cytotoxicity against human HCT116 cells after 72 hrs by MTS assay; assay type: functional, cell-based; conditions: HCT-116, 72 h
Outline: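 HCT-116 colon tumor cells plated and incubated overnight at 37 °C, then given serially diluted samples in DMSO for a further 72 h. Etoposide as positive control and DMSO as negative control. MTS/PMS added for 3 h, absorbance read at 490 nm, IC50 derived from serial dilution data.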

[2] = test system: Salmonidae; assay: Displacement of ethidium bromide form salmon testes sperm DNA by fluorescence plate reader
Outline: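 Salmon testes sperm DNA (25 μg mL⁻¹) with ethidium bromide (0.5 μg mL⁻¹) in TE, compound final concentrations 100 to 0.01 μM in tenfold steps. n = 4 per dose, n = 8 for controls. Fluorescence measured, background EtBr subtracted and divided by the DNA+EtBr control. KS is the concentration giving 50% fluorescence decrease.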

[3] = biological target: T1, DNA topoisomerase 1 (Homo sapiens) (UniProt P11387); assay: Inhibition of topoisomerase 1-mediated relaxation of supercoiled DNA assessed as DNA cleavage at 500 uM relative to control; design: scale not given: the % may be the effect or the level left
T1 sequence (whole entry): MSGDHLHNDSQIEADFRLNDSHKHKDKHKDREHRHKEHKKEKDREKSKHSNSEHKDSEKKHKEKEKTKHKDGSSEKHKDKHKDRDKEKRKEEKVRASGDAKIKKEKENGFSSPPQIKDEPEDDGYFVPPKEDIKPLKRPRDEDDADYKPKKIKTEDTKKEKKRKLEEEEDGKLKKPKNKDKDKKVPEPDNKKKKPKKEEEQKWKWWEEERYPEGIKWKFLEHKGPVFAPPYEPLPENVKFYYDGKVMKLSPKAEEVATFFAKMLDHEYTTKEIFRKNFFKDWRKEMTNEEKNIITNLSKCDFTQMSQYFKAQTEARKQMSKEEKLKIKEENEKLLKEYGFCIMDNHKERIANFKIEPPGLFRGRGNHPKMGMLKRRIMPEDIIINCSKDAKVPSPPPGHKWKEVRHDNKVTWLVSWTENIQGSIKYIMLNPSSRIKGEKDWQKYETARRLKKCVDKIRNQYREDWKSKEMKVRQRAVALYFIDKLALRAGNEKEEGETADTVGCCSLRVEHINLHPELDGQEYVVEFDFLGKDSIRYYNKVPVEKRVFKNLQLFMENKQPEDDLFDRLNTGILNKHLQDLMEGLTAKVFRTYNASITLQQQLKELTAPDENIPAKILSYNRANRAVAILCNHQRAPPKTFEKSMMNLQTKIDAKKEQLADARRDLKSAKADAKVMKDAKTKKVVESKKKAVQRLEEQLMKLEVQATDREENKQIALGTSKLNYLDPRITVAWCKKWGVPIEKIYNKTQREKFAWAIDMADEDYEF
Outline: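 Radiolabeled supercoiled rf M13 mp19 DNA with purified topoisomerase I (80-120 ng) in Tris-HCl 50 mM pH 7.5, KCl 85 mM, MgCl2 10 mM, EDTA 0.5 mM, BSA 30 μg/mL, DTT 2 mM. Compound in DMSO, 30 °C for 30 min, then proteinase K/SDS at 37 °C for 60 min. 0.8% agarose gel, bands excised and scintillation counted. % cleaved from nicked plus linear bands over total, minus endogenous cleavage. 9-aminocamptothecin as reference.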

[4] = biological target: T1, DNA topoisomerase 1 (Homo sapiens); assay: Inhibition of topoisomerase 1-mediated relaxation of supercoiled DNA assessed as DNA cleavage at 9 uM relative to control; design: scale not given: the % may be the effect or the level left
Outline: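 Radiolabelled supercoiled rf M13 mp19 DNA (500 ng) and purified topoisomerase I (80-120 ng) in Tris-HCl 50 mM pH 7.5, KCl 85 mM, MgCl2 10 mM, EDTA 0.5 mM, BSA 30 µg/mL, DTT 2 mM. Compound added in DMSO; 30 °C, 30 min. Proteinase K/SDS stop (37 °C, 60 min). Bands resolved on 0.8% agarose, excised and scintillation-counted. Nicked+linear counts taken as % of total, minus endogenous cleavage.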

| SMILES | IC50 [1] | also measured |
| --- | --- | --- |
| COC1[C@H]2C(=O)C=C3S[C@H]4C[C@]31C1=C(N4)C(=O)c3[nH]cc4c3C1=[N+]2CC4 (stereo not given in full) | 232 nM |  |
| O=C1C[C@H]2S[C@H]3C[C@]2(C=C1Br)C1=C(N3)C(=O)c2[nH]cc3c2C1=NCC3 [DISCORHABDINE A] | 7 nM |  |
| NC1[C@H]2C(=O)C=C3S[C@H]4C[C@]31C1=C(N4)C(=O)c3[nH]cc4c3C1=[N+]2CC4 (stereo not given in full) | 119 nM |  |
| O=C1C2=C(C3=NCCc4c(Br)[nH]c1c43)C1(C=C(Br)C(O)C(Br)=C1)CCN2 (stereo not given) | 645 nM |  |
| O=C1c2[nH]cc3c2C(=[N+](O)CC3)c2c(-c3ccc(O)cc3)c[nH]c21 | 128000 nM | Ks [2]: 20 µM; Activity [3]: 45% |
| C[N+]1=C2C=C(N)C(=O)c3[nH]cc(c32)CC1 [MAKALUVAMINE C] | 1090 nM |  |
| O=C1C(Br)=CC2(C=C1Br)CCNC1=C2C2=NCCc3c(Br)[nH]c(c32)C1=O | 77 nM |  |
| O=C1C2=C(C3=NCCc4c(Br)[nH]c1c43)C1(C=CN2)C=C(Br)C(O)C(Br)=C1 (stereo not given) | 222 nM |  |
| Cn1cc2c3c1C(=O)c1[nH]cc(-c4ccc(O)cc4)c1C3=[N+]([O-])CC2 | 16500 nM | Ks [2]: 30 µM; Activity [3]: 26% |
| O=C1c2[nH]cc3c2C(=NCC3)c2c(-c3c[nH]c4ccccc34)c[nH]c21 |  | Ks [2]: 20 µM |
| O=C(O)CNC1C2C(=O)C=C3SC4CC31C1=C(N4)C(=O)c3[nH]cc4c3C1=[N+]2CC4 (stereo not given) [DISCORHABDIN N] | 2250 nM |  |
| O=C1C2=C3C4=[N+](CCc5c[nH]c1c54)[C@H]1C[C@@]34C[C@@H](N2)SC4=CC1=O [DISCORHABDIN D] | 595 nM |  |
| CN1CCc2c[nH]c(C(=O)O)c2C1=O [MAKALUVIC ACID A] | 28400 nM |  |
| O=C1c2[nH]cc3c2C(=NCC3)c2c(-c3ccc(O)cc3)c[nH]c21 [TSITSIKAMMAMINE A] | 1410 nM | Ks [2]: 15 µM; Activity [3]: 59% |
| O=C1C2=C(C3=NCCc4c[nH]c1c43)C1(C=CN2)C=C(Br)C(O)C(Br)=C1 (stereo not given) | 197 nM |  |
| Cn1cc2c3c1C(=O)c1[nH]cc(-c4ccc(O)cc4)c1C3=NCC2 [TSITSIKAMMAMINE B] | 2380 nM | Ks [2]: 45 µM; Activity [3]: 27% |
| O=C1C=CC23CC(NC4=C2C2=NCCc5c[nH]c(c52)C4=O)SC3=C1 (stereo not given) [DISCORHABDIN G] | 327 nM |  |
| O=C1C2=C(C3=NCCc4c[nH]c1c43)C1(C=C(Br)C(O)C(Br)=C1)CCN2 (stereo not given) [DIHYDRODISCORHABDIN C] | 323 nM |  |
| CC[C@@]1(O)C(=O)OCc2c1cc1n(c2=O)Cc2cc3c(N)cccc3nc2-1 |  | Activity [4]: 87% |
| O=C1C2=C3C4=[N+](CCc5c(Br)[nH]c1c54)C1C(O)C(Br)=CC3(CCN2)C1O (stereo not given) | 12500 nM |  |
| CN1CCc2c[nH]c3c2C1=CC(=O)C3=O [DAMIRONE B] | 3100 nM |  |
| O=C1C2=C3C4=[N+](CCc5c[nH]c1c54)C1CC3(C=C(Br)C1O)CCN2 (stereo not given) [DISCORHABDIN V] | 1270 nM |  |

— ChEMBL document CHEMBL1148193, “Cytotoxic pyrroloiminoquinones from four new species of South African latrunculid sponges” (J Nat Prod, 2004)
